TRPC6 inhibitor – mouse TRPC6 channel inhibitors, primary screen, cell-based, HEK293, membrane potential dye | Short transient receptor potential channel 6 (Mus musculus), Q61143 | ACh-evoked depolarization; active compounds read low | B-score at 10 µM | actives 1.1% (n = 310,000);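 active = B-score under library mean minus 3 SD, initial fluorescence not abnormally high, positive integrated signal ratio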;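 also: B-score derived from integrated fluorescence ratio over the kinetic read; more negative B-score means stronger inhibition of depolarization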
TRPC4 PAM – positive allosteric modulators of TRPC4, primary screen, cell-based, mouse TRPC4beta, HEK293 mu-opioid, Fluo-4 calcium; Short transient receptor potential channel 4 (Mus musculus), Q9QUQ5; DAMGO EC20, Fluo-4 Ca2+ flux; active compounds read high; B-score at 10 µM; actives 0.42% (n = 310,000); AID 2227, 2009;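 active = B-score of calcium response area above 5 SD of library B-scores, with initial fluorescence ratio within 5 SD of library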;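 also: B-score of integrated fluorescence ratio over time as area under calcium response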
Target sequence (Q9QUQ5 whole entry, looked up): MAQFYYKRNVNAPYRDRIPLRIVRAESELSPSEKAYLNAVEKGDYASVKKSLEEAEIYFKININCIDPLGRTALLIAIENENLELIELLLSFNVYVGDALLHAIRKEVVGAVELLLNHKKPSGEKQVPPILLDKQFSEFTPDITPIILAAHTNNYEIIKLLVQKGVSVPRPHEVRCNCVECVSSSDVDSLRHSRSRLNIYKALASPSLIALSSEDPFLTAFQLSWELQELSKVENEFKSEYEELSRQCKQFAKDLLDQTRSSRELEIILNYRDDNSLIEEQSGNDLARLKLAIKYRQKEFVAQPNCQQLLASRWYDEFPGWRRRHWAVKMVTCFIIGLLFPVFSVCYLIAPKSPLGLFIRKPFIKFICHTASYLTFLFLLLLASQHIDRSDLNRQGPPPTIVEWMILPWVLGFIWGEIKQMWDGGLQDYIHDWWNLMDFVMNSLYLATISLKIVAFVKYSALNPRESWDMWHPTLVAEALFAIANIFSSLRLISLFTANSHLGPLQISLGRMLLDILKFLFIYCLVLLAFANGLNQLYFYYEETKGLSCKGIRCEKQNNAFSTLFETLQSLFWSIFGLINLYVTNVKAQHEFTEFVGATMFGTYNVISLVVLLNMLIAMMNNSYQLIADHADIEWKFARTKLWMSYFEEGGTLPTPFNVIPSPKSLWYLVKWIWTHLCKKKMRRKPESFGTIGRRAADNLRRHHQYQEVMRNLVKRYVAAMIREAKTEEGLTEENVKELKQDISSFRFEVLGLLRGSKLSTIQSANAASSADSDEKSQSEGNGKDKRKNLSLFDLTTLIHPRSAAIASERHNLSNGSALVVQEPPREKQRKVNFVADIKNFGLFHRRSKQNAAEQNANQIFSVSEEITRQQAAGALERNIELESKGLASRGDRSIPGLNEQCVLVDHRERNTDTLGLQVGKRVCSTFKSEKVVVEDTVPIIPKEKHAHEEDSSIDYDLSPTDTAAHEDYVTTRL
TRPC4 inh – inhibitors of mouse TRPC4 channel, primary screen, Fluo4 calcium, HEK293 TRPC4beta/mu-opioid cells. Short transient receptor potential channel 4 (Mus musculus), Q9QUQ5. DAMGO-evoked Fluo4 calcium flux; active compounds read low. B-score at 10 µM. actives 0.39% (n = 300,000). AID 2247, 2010;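 active = B-score over 3 SD under the library average, no early fluorescence shift, positive overall ratio signal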
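Assay system – HEK293 line stably carrying TRPC4beta and mu-opioid receptor · Doses – single dose · Detection – Fluo4 calcium-dye fluorescence, kinetic read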
TRPC4 act – activators of mouse TRPC4 channel, primary screen, Fluo4 calcium, HEK293 TRPC4beta/mu-opioid cells | AID 2237, 2010 | B-score at 10 µM | Fluo4 calcium fluorescence; active compounds read high | Short transient receptor potential channel 4 (Mus musculus), Q9QUQ5 | actives 0.49% (n = 310,000);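 active = B-score above 5 SD of library B-scores, and initial fluorescence ratio not above library mean plus 5 SD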;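 also: positive B-score marks a calcium rise read as TRPC4 activation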
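Material: HEK293 stable line with TRPC4beta plus mu-opioid receptor; technique: Fluo4 calcium-sensitive dye fluorescence, kinetic, 1 Hz baseline; timing: Fluo4 dye loading 45 min at room temperature, 110 s recording; controls: assay buffer as low control, maximal DAMGO as high control; read-out: integrated baseline-normalised fluorescence ratio, converted to per-well B score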
TRPC6 act – mouse TRPC6 channel activators, primary screen, cell-based, HEK293, membrane potential dye; Short transient receptor potential channel 6 (Mus musculus), Q61143; HEK293-TRPC6 membrane potential dye fluorescence; active compounds read high; B-score at 10 µM; actives 0.13% (n = 310,000); AID 2550, 2010;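 active = B-score of the integrated fluorescence ratio above library mean plus 3 SD, and starting fluorescence ratio within library mean plus 5 SD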;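 also: higher score means more depolarization so channel activation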
Active calls of the source: *; i = inactive; x = no result shown. Only some compounds are listed: those with a hit (about 2.3% of all), similar ones and a draw of the others.

SMILES	TRPC6 inhibitor	TRPC4 PAM	TRPC4 inh	TRPC4 act	TRPC6 act
CN(/N=C/c1cc(Cl)ccc1O)C1=NS(=O)(=O)c2ccccc21	i	i	i	i	i
COc1cc(C(=O)NCC(c2cccs2)N2CCOCC2)cc(OC)c1OC (centres undefined)	i	i	i	i	i
CN1CCN(c2ccc(NC(=O)COc3ccccc3)cc2Cl)CC1	i	i	i	i	i
Cc1c(NS(=O)(=O)c2ccc(NC(=O)CCC(=O)O)cc2)c(=O)n(-c2ccccc2)n1C	i	i	i	i	i
Cc1cccc(-c2nnc(SCc3nc4ccccc4[nH]3)n2Cc2ccco2)c1	i	i	-7*	i	i
COc1cccc(NC(=O)c2c(C)nn(-c3ccccc3)c2Cl)c1	i	i	i	i	i
Cc1cccc(C(=O)NNC(=S)NC(=O)c2cccs2)c1	i	i	i	212*	i
O=C(OCc1nnc(-c2ccccc2)o1)c1ccc(Cl)cc1	i	i	i	i	i
CCN1CCCC(OC(=O)c2cc(-c3ccc(C)cc3)nc3ccccc23)C1 (centres undefined)	i	14*	i	i	i
Cc1ccccc1NC1=C/C(=N\S(=O)(=O)c2ccc(C(=O)O)cc2)c2ccccc2C1=O	i	i	i	i	i
CCOc1ccc(-c2nc(CSCC(=O)NCc3ccco3)c(C)o2)cc1	i	i	i	i	12.5*
O=C(COc1coc(CN2CCN(c3ccccc3F)CC2)cc1=O)Nc1ccccc1	i	32*	i	i	i
CSc1nc(NCCCN(C)C)c2c3c(sc2n1)CN(C)CC3	-7.81*	i	i	i	i
COc1cccc(OC)c1C(=O)N1CCN(C(=O)c2ccc(-c3ccccc3)cc2)CC1	i	i	i	i	i
Cc1ccc(S(=O)(=O)N2CCCCC2C(=O)N(C)c2ccccc2)cc1 (centres undefined)	i	i	i	i	i
CCCn1c(NC(=O)c2ccc(Cl)c(S(=O)(=O)N3CCCC3)c2)nc2ccccc21	i	32*	-7*	i	i
OCCCCNCc1cc(Br)ccc1OCc1ccccc1F	i	i	-7*	i	i
Cc1cc(-c2ccc(C)c(S(=O)(=O)NCC3CCN(Cc4cccc(F)c4)CC3)c2)on1	i	i	i	i	i
CCc1ccc2oc(-c3ccc(OC)cc3)cc(=Nc3cccc(C(=O)O)c3)c2c1	i	i	i	i	i
COc1ccccc1C(=O)NNC(=S)NC(=O)c1sc2ccccc2c1Cl	i	i	-8*	48*	i
COc1ccccc1NC(=O)C1(c2ccccc2)CCCC1	i	13*	i	i	i
CCOC(=O)c1c(-c2cccc([N+](=O)[O-])c2)csc1N	i	i	i	i	i
CC(=O)Nc1ccc(NC(=O)C2CCN(c3ccc(C(F)(F)F)cn3)CC2)cc1	i	i	i	i	i
CCOP(=O)(OCC)c1nc(-c2cccc3ccccc23)oc1NCc1ccccc1	i	i	i	i	i
COc1ccc(C(=O)NNC(=S)NC(=O)c2ccc(Cl)cc2)cc1	i	i	i	163*	i
SMILES	TRPC6 inhibitor	TRPC4 PAM	TRPC4 inh	TRPC4 act	TRPC6 act
CC1=C([N+](=O)[O-])C(c2ccccc2C(F)(F)F)NC(=O)N1C (centres undefined)	i	i	i	i	i
Cc1ccc(C(=O)C2=C(O)C(=O)N(Cc3cccnc3)C2c2ccc(Cl)c(Cl)c2)o1 (centres undefined)	i	i	-6*	i	i
COc1ccc(C(=O)NNC(=S)NC(=O)c2ccc(OC)cc2)cc1	i	i	i	78*	i
Cc1ccn2c(NC3CCCCC3)c(C)nc2c1	i	i	i	i	i
Cc1cc(C)n2[nH]c(=O)c(N=Nc3cccc(C(F)(F)F)c3)c2n1	i	i	i	i	i
CNCC(C)COc1ccccc1OCc1ccccc1 (centres undefined)	i	i	-6*	i	i
O=c1c2cc(Br)ccc2nc(-c2ccc([N+](=O)[O-])cc2)n1O	i	i	i	81*	i
COC(=O)c1ccc(N2CCN(C)CC2)c(NC(=O)COc2cccc(C)c2)c1	i	i	i	63*	i
CCN1CCN(c2cc(N3CCN(C(=O)c4ccco4)CC3)c3c4c(onc24)-c2ccccc2C3=O)CC1	-5.88*	i	i	i	i
CC(C)n1c(=N)c(C(=O)NCCc2ccccc2)cc2c(=O)n3ccccc3nc21	-10.1*	i	i	i	i
COc1ccc(N2CC(C(=O)Nc3nnc(SCC(=O)N4CCOCC4)s3)CC2=O)cc1 (centres undefined)	i	i	i	i	i
COC(=O)CSc1nn(-c2ccc(F)cc2)c(=S)s1	i	i	-5*	i	i
O=C(N/N=C/c1ccccc1F)NC1CCCCC1	i	21*	i	177*	i
CSC1=NC2(CCCCC2)C2=C(CCCC2)N1	i	i	-6*	i	i
CCOCCCNC(=O)/C(C#N)=C/c1ccc(Cl)c([N+](=O)[O-])c1	i	18*	i	i	i
Cc1ccc(N(CCC#N)C(=O)COC(=O)C2CCN(c3ccc(C(F)(F)F)cn3)CC2)cc1	i	i	i	i	i
CCOC(=O)C1(CCOc2ccccc2)CCN(Cc2cccn2-c2cccnc2)CC1	i	i	i	116*	i
CCCCC(=O)NNC(=S)NC(=O)c1ccc(C)cc1	i	i	i	240*	i
CCCCN1C(=O)C(=Nc2cccc3cnccc23)c2ccccc21	i	20*	i	i	i
CCC(C)(C)C(=O)O[C@H]1C[C@@H](C)C=C2C=C[C@H](C)[C@H](CC[C@@H]3C[C@@H](O)CC(=O)O3)[C@H]21	i	i	i	i	i
Brc1ccc(OCc2ccccc2)c(CNCc2ccncc2)c1	i	i	-5*	i	i
O=C(NC1CC2CCC(C1)N2Cc1ccccc1)c1ccccc1Cl (centres undefined)	i	i	i	i	i

Screening data as filed in PubChem BioAssay.
